From the M2OR odorant receptor database

Assays:
Details in all cases: stereoisomer not certain
OR4C16 (Homo sapiens) = OR4C16 (Homo sapiens) (UniProt Q8NGL9)
Summary of the method: (§1)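 Assay methods differ from source to source, frequently being transient luciferase assays in mammalian cell lines. For each receptor–molecule pair, the label responsive (active) applies when the original authors judged the measured signal statistically different from baseline, and non-responsive (inactive) applies otherwise.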

OR4C3 (Homo sapiens) = OR4C3 (Homo sapiens) (UniProt Q8NH37)
Chain of OR4C3 (Homo sapiens) (Q8NH37 whole entry): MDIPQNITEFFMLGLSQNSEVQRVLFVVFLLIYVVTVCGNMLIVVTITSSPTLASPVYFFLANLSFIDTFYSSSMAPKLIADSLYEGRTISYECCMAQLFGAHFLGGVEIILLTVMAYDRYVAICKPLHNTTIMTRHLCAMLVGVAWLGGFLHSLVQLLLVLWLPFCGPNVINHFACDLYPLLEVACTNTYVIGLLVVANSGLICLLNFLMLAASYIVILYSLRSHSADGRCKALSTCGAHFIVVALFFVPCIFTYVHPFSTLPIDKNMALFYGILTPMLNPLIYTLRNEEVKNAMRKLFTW
Summary of the method: as §1

OR4C45 (Homo sapiens) [1] = biological target: OR4C45 (Homo sapiens) (UniProt A6NMZ5)
Summary of the method: as §1

OR4C46 (Homo sapiens) = OR4C46 (Homo sapiens) (UniProt A6NHA9)
Chain of OR4C46 (Homo sapiens) (A6NHA9 whole entry): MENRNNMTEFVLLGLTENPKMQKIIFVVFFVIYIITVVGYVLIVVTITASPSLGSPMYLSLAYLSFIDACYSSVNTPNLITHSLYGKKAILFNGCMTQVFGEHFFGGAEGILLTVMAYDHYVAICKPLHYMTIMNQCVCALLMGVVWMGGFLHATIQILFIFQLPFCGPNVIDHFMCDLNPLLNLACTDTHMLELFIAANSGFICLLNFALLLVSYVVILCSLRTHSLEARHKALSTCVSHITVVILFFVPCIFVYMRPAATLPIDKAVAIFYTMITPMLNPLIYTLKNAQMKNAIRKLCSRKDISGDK
Summary of the method: as §1

OR4C5 (Homo sapiens) = OR4C5 (Homo sapiens) (UniProt Q8NGB2)
Chain of OR4C5 (Homo sapiens) (Q8NGB2 whole entry): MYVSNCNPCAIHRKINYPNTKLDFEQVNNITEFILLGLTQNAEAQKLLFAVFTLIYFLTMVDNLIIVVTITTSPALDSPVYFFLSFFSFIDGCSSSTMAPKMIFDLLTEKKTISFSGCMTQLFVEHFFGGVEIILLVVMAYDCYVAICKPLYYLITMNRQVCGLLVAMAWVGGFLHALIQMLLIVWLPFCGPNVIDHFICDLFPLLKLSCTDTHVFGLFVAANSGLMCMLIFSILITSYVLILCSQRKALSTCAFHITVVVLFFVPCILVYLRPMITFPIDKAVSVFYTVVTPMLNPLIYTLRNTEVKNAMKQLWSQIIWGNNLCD
Summary of the method: as §1

OR4C6 (Homo sapiens) = OR4C6 (Homo sapiens) (UniProt Q8NH72)
Chain of OR4C6 (Homo sapiens) (Q8NH72 whole entry): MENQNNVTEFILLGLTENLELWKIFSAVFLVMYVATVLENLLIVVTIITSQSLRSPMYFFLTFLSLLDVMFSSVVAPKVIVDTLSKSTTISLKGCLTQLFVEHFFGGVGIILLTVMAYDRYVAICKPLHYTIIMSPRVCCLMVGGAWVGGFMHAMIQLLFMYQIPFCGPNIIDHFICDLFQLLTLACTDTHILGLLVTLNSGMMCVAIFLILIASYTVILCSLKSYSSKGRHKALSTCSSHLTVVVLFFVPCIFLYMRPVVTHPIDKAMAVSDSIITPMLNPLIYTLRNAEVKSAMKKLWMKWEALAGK
Summary of the method: as §1

OR4D1 (Homo sapiens) = OR4D1 (Homo sapiens) (UniProt Q15615)
Chain of OR4D1 (Homo sapiens) (Q15615 whole entry): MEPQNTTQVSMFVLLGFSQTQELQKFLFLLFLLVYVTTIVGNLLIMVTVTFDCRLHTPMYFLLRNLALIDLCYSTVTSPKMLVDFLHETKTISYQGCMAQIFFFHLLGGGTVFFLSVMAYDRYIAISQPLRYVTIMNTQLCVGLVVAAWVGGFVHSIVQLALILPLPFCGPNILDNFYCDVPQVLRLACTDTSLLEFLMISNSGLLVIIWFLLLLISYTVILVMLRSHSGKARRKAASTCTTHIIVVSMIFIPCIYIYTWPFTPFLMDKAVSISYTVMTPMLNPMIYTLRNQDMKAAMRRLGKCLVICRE
Summary of the method: as §1

OR4D10 (Homo sapiens) = OR4D10 (Homo sapiens) (UniProt Q8NGI6)
Chain of OR4D10 (Homo sapiens) (Q8NGI6 whole entry): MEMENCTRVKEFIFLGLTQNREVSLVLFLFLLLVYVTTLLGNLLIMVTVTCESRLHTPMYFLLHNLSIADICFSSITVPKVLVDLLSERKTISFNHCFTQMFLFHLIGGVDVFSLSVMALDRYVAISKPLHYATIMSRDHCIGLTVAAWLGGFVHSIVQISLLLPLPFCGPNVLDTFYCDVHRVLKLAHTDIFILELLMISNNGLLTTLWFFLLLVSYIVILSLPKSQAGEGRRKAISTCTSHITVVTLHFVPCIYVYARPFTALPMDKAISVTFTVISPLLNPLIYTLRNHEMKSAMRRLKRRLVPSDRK
Summary of the method: as §1

OR4D11 (Homo sapiens) = OR4D11 (Homo sapiens) (UniProt Q8NGI4)
Chain of OR4D11 (Homo sapiens) (Q8NGI4 whole entry): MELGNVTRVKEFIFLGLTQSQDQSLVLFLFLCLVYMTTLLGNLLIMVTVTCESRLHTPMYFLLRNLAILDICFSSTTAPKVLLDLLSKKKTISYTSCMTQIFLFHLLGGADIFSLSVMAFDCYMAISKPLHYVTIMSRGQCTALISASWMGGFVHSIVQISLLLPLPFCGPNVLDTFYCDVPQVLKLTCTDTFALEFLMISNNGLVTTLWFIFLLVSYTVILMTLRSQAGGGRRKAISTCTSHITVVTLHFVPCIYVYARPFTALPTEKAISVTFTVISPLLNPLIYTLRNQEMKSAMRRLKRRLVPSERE
Summary of the method: as §1

OR4D2 (Homo sapiens) = OR4D2 (Homo sapiens) (UniProt P58180)
Chain of OR4D2 (Homo sapiens) (P58180 whole entry): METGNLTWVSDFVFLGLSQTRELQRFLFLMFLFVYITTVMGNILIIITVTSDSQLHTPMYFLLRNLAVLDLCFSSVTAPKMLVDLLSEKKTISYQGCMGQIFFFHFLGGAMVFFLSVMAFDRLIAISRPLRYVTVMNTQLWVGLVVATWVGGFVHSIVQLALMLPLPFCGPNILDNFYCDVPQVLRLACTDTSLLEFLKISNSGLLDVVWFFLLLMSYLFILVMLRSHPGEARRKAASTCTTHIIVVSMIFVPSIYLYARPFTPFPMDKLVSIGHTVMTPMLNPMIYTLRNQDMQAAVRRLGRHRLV
Summary of the method: as §1

OR4D5 (Homo sapiens) = OR4D5 (Homo sapiens) (UniProt Q8NGN0)
Chain of OR4D5 (Homo sapiens) (Q8NGN0 whole entry): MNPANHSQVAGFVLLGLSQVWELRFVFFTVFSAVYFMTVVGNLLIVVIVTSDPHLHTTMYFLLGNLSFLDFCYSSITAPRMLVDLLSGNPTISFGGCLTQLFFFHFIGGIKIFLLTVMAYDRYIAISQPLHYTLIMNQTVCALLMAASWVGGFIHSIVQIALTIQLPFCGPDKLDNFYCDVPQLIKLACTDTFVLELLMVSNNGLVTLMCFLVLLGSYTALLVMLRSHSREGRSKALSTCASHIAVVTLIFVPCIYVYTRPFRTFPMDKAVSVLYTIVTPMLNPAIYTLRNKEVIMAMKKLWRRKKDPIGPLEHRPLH
Summary of the method: as §1

OR4C3 = tested on: OR4C3
Chain of OR4C3 (as listed by the source): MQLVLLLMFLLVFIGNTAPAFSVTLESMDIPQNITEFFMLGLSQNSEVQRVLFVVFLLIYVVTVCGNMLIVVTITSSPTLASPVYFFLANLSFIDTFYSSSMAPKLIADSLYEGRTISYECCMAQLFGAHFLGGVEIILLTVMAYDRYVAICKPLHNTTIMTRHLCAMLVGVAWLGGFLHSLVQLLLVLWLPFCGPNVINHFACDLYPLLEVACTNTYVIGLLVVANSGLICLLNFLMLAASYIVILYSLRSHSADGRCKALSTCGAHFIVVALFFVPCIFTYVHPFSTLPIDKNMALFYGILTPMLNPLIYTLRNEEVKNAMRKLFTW
Summary of the method: as §1

OR4C45 (Homo sapiens) [2] = biological target: OR4C45 (Homo sapiens) (UniProt A6NMZ5); remark: listed apart in the source
Summary of the method: as §1

OR4CB P8T = tested on: OR4CB P8T
Chain of OR4CB P8T (as listed by the source): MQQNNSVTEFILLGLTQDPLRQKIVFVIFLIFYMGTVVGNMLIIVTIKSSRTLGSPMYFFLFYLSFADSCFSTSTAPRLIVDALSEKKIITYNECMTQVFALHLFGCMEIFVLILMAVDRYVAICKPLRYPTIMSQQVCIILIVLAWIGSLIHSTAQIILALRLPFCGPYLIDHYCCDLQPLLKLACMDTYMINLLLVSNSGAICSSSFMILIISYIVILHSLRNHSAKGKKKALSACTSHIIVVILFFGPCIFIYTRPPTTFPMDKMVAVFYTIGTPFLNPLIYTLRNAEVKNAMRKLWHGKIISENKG
Summary of the method: as §1

OR4CC = tested on: OR4CC
Summary of the method: as §1

OR4CD V133I = tested on: OR4CD V133I
Summary of the method: as §1

OR4CF = tested on: OR4CF
Chain of OR4CF (as listed by the source): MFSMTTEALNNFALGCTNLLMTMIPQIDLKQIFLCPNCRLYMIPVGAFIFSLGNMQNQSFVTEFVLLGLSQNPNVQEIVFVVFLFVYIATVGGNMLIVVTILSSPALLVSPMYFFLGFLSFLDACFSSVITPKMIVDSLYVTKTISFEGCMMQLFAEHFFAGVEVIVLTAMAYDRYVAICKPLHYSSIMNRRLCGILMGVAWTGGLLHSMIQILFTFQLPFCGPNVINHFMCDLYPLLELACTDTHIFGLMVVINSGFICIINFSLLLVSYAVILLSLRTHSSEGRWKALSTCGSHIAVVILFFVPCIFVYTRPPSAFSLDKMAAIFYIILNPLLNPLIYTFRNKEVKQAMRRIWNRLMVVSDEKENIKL
Summary of the method: as §1

OR4CG T76A = tested on: OR4CG T76A
Chain of OR4CG T76A (as listed by the source, stated change not applied): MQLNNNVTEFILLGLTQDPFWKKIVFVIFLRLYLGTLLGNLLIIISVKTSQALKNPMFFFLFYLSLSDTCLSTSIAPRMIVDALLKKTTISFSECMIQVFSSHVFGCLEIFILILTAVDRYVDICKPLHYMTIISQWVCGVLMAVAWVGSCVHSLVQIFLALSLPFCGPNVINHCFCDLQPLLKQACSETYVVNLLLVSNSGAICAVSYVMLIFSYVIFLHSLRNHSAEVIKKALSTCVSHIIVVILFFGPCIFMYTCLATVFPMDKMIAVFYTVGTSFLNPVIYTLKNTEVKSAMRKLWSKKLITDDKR
Summary of the method: as §1

OR4D1 = tested on: OR4D1
Chain of OR4D1 (as listed by the source): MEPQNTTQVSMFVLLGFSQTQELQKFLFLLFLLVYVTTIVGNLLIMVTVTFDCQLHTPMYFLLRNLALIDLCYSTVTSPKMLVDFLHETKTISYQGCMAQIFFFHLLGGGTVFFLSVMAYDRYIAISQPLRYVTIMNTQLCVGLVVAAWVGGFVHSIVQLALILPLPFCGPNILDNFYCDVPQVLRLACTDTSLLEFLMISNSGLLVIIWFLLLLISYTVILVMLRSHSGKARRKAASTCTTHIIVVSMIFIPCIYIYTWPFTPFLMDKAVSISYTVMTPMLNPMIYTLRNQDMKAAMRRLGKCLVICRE
Summary of the method: as §1

OR4D2 = tested on: OR4D2
Chain of OR4D2 (as listed by the source): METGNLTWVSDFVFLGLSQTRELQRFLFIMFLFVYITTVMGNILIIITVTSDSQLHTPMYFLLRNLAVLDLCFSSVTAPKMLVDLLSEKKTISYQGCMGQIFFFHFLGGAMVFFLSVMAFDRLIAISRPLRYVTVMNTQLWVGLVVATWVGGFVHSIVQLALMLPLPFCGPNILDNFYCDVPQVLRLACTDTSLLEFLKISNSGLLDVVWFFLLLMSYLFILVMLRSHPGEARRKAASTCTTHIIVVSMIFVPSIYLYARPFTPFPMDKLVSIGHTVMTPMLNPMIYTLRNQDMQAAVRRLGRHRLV
Summary of the method: as §1

Measured: odorant receptor agonist call

Chain of OR4C16 (Homo sapiens) (Q8NGL9 whole entry): as the sequence (as listed by the source, stated change not applied) above, with A76T counted along it

Cc1c([N+](=O)[O-])c(C)c([N+](=O)[O-])c(C(C)(C)C)c1[N+](=O)[O-]
inactive: OR4C16 (Homo sapiens) | OR4C3 (Homo sapiens) | OR4C45 (Homo sapiens) [1] | OR4C46 (Homo sapiens) | OR4C5 (Homo sapiens) | OR4C6 (Homo sapiens) | OR4D1 (Homo sapiens) | OR4D10 (Homo sapiens) | OR4D11 (Homo sapiens) | OR4D2 (Homo sapiens) | OR4D5 (Homo sapiens)

C=CCOC(=O)Cc1ccccc1
not listed: OR4C3 (Homo sapiens) | OR4C45 (Homo sapiens) [1]
inactive: all other assays above
